In brackets after ≈: the same amount, converted by molar mass.
Columns and labels:
Enterococcus faecalis [1] = assay: Antibacterial activity against vancomycin resistant Enterococcus faecalis 51575 assessed as inhibition of bacterial growth measured after 24 hrs; format: functional
Enterococcus faecium [2] = assay: Antibacterial activity against Enterococcus faecium 35667 assessed as inhibition of bacterial growth measured after 24 hrs; format: functional
Enterococcus faecium [3] = assay: Antibacterial activity against vancomycin resistant Enterococcus faecium 700221 assessed as inhibition of bacterial growth measured after 24 hrs; format: functional
Staphylococcus aureus [4] = assay: Antibacterial activity against Staphylococcus aureus 29213 assessed as inhibition of bacterial growth measured after 24 hrs; format: functional
Staphylococcus aureus [5] = assay: Antibacterial activity against Methicillin resistant Staphylococcus aureus 43300 assessed as inhibition of bacterial growth measured after 24 hrs; format: functional
[6] = Efflux ratio of MIC for Escherichia coli 25922 to MIC for Escherichia coli JW5503; format: functional
Procedure, shortened: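 Ratio of the MIC against wild-type E. coli ATCC 25922 to the MIC against the tolC deletion mutant JW5503. Both MICs were read after 24 h, n = 3. Not determined when the MIC was >50 μM for both strains.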

Enterococcus faecalis [7] = assay: Antibacterial activity against Enterococcus faecalis 29212 assessed as inhibition of bacterial growth measured after 24 hrs; settings: Enterococcus faecalis, 29212, 24 h
Escherichia coli = assay: Antibacterial activity against Escherichia coli JW5503 delta tolC mutant assessed as inhibition of bacterial growth measured after 24 hrs; settings: JW5503, 24 h

| SMILES | MIC (Enterococcus faecalis [1]) [µM] | MIC (Enterococcus faecium [2]) [µM] | MIC (Enterococcus faecium [3]) [µM] | MIC (Staphylococcus aureus [4]) [µM] | MIC (Staphylococcus aureus [5]) [µM] | Ratio [6] | MIC (Enterococcus faecalis [7]) [µM] | MIC (Escherichia coli) [µM] |
| --- | --- | --- | --- | --- | --- | --- | --- | --- |
| CC(=O)NCC1CN(c2ccc(-c3ccc(COC(=O)c4ccc(B(O)O)c(F)c4)cc3)c(F)c2)C(=O)O1 (stereo not drawn) | 0.78 (≈ 0.409 µg/mL) | 1.56 (≈ 0.818 µg/mL) | 1.56 (≈ 0.818 µg/mL) | 1.56 (≈ 0.818 µg/mL) | 1.56 (≈ 0.818 µg/mL) | > 4 | 1.56 (≈ 0.818 µg/mL) | 12.5 (≈ 6.55 µg/mL) |
| CC(=O)NC[C@H]1CN(c2ccc(-c3ccc(CO)cc3)c(F)c2)C(=O)O1 | 0.78 (≈ 0.28 µg/mL) | 0.78 (≈ 0.28 µg/mL) | 0.78 (≈ 0.28 µg/mL) | 1.56 (≈ 0.559 µg/mL) | 0.78 (≈ 0.28 µg/mL) | > 32 | 0.78 (≈ 0.28 µg/mL) | 1.56 (≈ 0.559 µg/mL) |
| CC(=O)NCC1CN(c2ccc(-c3ccc(COC(=O)c4ccc(B(O)O)cc4)cc3)c(F)c2)C(=O)O1 (stereo not drawn) | 1.56 (≈ 0.79 µg/mL) | 3.23 (≈ 1.64 µg/mL) | 1.56 (≈ 0.79 µg/mL) | 3.13 (≈ 1.58 µg/mL) | 1.56 (≈ 0.79 µg/mL) | > 8 | 3.13 (≈ 1.58 µg/mL) | 6.25 (≈ 3.16 µg/mL) |
| O=C(O)c1ccc(B(O)O)cc1 | > 50 | > 50 | > 50 | > 50 | > 50 |  | > 50 | > 50 |
| CC(=O)NC[C@H]1CN(c2ccc(-c3ccc(COC(=O)c4cccc(B(O)O)c4)cc3)c(F)c2)C(=O)O1 | 0.78 (≈ 0.395 µg/mL) | > 50 | > 50 | 1.56 (≈ 0.79 µg/mL) | 0.78 (≈ 0.395 µg/mL) | > 16 | > 50 | 3.13 (≈ 1.58 µg/mL) |
| CC(=O)NC[C@H]1CN(c2ccc(-c3ccc(OC(=O)c4ccc(B(O)O)cc4)cc3)c(F)c2)C(=O)O1 | > 50 | > 50 | > 50 | > 50 | > 50 |  | > 50 | > 50 |
| CC(=O)NC[C@H]1CN(c2ccc(-c3cccc(COC(=O)c4ccc(B(O)O)cc4)c3)c(F)c2)C(=O)O1 | 0.39 (≈ 0.197 µg/mL) | 0.78 (≈ 0.395 µg/mL) | 0.78 (≈ 0.395 µg/mL) | 0.78 (≈ 0.395 µg/mL) | 0.78 (≈ 0.395 µg/mL) | > 16 | 0.78 (≈ 0.395 µg/mL) | 3.13 (≈ 1.58 µg/mL) |
| CC(=O)NCC1CN(c2ccc(-c3ccc(COC(=O)c4ccc(B(O)O)cc4F)cc3)c(F)c2)C(=O)O1 (stereo not drawn) | 1.56 (≈ 0.818 µg/mL) | 1.56 (≈ 0.818 µg/mL) | 1.56 (≈ 0.818 µg/mL) | 1.56 (≈ 0.818 µg/mL) | 1.56 (≈ 0.818 µg/mL) | > 2 | 1.56 (≈ 0.818 µg/mL) | 25 (≈ 13.1 µg/mL) |
| CC(=O)NCC1CN(c2ccc(-c3ccc(COC(=O)c4ccc(B(O)O)cc4Cl)cc3)c(F)c2)C(=O)O1 (stereo not drawn) | 3.13 (≈ 1.69 µg/mL) | 3.13 (≈ 1.69 µg/mL) | 3.13 (≈ 1.69 µg/mL) | 3.13 (≈ 1.69 µg/mL) | 3.13 (≈ 1.69 µg/mL) | > 2 | 3.13 (≈ 1.69 µg/mL) | 25 (≈ 13.5 µg/mL) |
| CC(=O)NC[C@H]1CN(c2ccc(-c3cccc(CO)c3)c(F)c2)C(=O)O1 | 3.13 (≈ 1.12 µg/mL) | 1.56 (≈ 0.559 µg/mL) | 1.56 (≈ 0.559 µg/mL) | 3.13 (≈ 1.12 µg/mL) | 1.56 (≈ 0.559 µg/mL) | > 16 | 1.56 (≈ 0.559 µg/mL) | 3.13 (≈ 1.12 µg/mL) |
| CC(=O)NC[C@H]1CN(c2ccc(-c3ccc(COC(=O)c4ccc(B(O)O)cc4)cc3)c(F)c2)C(=O)O1 | 0.39 (≈ 0.197 µg/mL) | 0.78 (≈ 0.395 µg/mL) | 0.39 (≈ 0.197 µg/mL) | 0.78 (≈ 0.395 µg/mL) | 0.78 (≈ 0.395 µg/mL) | > 16 | 0.78 (≈ 0.395 µg/mL) | 3.13 (≈ 1.58 µg/mL) |
| CC(=O)NCC1CN(c2ccc(-c3ccc(COC(=O)c4ccccc4)cc3)c(F)c2)C(=O)O1 (stereo not drawn) | 3.13 (≈ 1.45 µg/mL) | 6.25 (≈ 2.89 µg/mL) | 3.13 (≈ 1.45 µg/mL) | 3.13 (≈ 1.45 µg/mL) | 3.13 (≈ 1.45 µg/mL) |  | 3.13 (≈ 1.45 µg/mL) | > 50 |
| CC(=O)NC[C@H]1CN(c2ccc(-c3ccc(CN)cc3)c(F)c2)C(=O)O1 | 1.56 (≈ 0.558 µg/mL) | 0.78 (≈ 0.279 µg/mL) | 1.56 (≈ 0.558 µg/mL) | 3.13 (≈ 1.12 µg/mL) | 3.13 (≈ 1.12 µg/mL) | > 8 | 1.56 (≈ 0.558 µg/mL) | 6.25 (≈ 2.23 µg/mL) |
| CC(=O)NC[C@H]1CN(c2ccc(-c3ccc(O)cc3)c(F)c2)C(=O)O1 | 0.39 (≈ 0.134 µg/mL) | 0.78 (≈ 0.269 µg/mL) | 0.39 (≈ 0.134 µg/mL) | 0.78 (≈ 0.269 µg/mL) | 0.78 (≈ 0.269 µg/mL) | > 32 | 0.39 (≈ 0.134 µg/mL) | 1.56 (≈ 0.537 µg/mL) |
| CC(=O)NCC1CN(c2ccc(-c3ccc(COC(=O)c4ccc(B(O)O)c(Cl)c4)cc3)c(F)c2)C(=O)O1 (stereo not drawn) | 1.56 (≈ 0.844 µg/mL) | 1.56 (≈ 0.844 µg/mL) | 1.56 (≈ 0.844 µg/mL) | 1.56 (≈ 0.844 µg/mL) | 1.56 (≈ 0.844 µg/mL) | > 2 | 1.56 (≈ 0.844 µg/mL) | 25 (≈ 13.5 µg/mL) |
| CC(=O)NC[C@H]1CN(c2ccc(-c3ccc(CNC(=O)c4cccc(B(O)O)c4)cc3)c(F)c2)C(=O)O1 | 0.39 (≈ 0.197 µg/mL) | 0.78 (≈ 0.394 µg/mL) | 0.78 (≈ 0.394 µg/mL) | 0.78 (≈ 0.394 µg/mL) | 0.78 (≈ 0.394 µg/mL) | > 64 | 0.39 (≈ 0.197 µg/mL) | 0.78 (≈ 0.394 µg/mL) |
| CC(=O)NC[C@H]1CN(c2ccc(N3CCOCC3)c(F)c2)C(=O)O1 [LINEZOLID] | 6.25 (≈ 2.11 µg/mL) | 12.5 (≈ 4.22 µg/mL) | 6.25 (≈ 2.11 µg/mL) | 6.25 (≈ 2.11 µg/mL) | 6.25 (≈ 2.11 µg/mL) | > 1 | 6.25 (≈ 2.11 µg/mL) | 75 (≈ 25.3 µg/mL) |
| O=C(O)c1cn(C2CC2)c2cc(N3CCNCC3)c(F)cc2c1=O [CIPROFLOXACIN] | 3 (≈ 0.994 µg/mL) |  |  | 1.5 (≈ 0.497 µg/mL) |  |  |  |  |
| CC(=O)NC[C@H]1CN(c2ccc(-c3ccc(CNC(=O)c4ccc(B(O)O)cc4)cc3)c(F)c2)C(=O)O1 | 0.39 (≈ 0.197 µg/mL) | 0.39 (≈ 0.197 µg/mL) | 0.39 (≈ 0.197 µg/mL) | 0.78 (≈ 0.394 µg/mL) | 0.78 (≈ 0.394 µg/mL) | > 64 | 0.39 (≈ 0.197 µg/mL) | 0.78 (≈ 0.394 µg/mL) |

From ChEMBL document CHEMBL4818993, “Installation of an aryl boronic acid function into the external section of N-aryl-oxazolidinones: Synthesis and antimicrobial evaluation” (2021)
